Laboratory results reported in ChEMBL document CHEMBL3804782, “Targeting the BACE1 Active Site Flap Leads to a Potent Inhibitor That Elicits Robust Brain Aβ Reduction in Rodents” (ACS Med Chem Lett, 2016).
Calls of active or inactive are those of the source. No cut-off for these calls is given here.

Tests used:
[1] = Metabolic stability in human liver microsomes assessed as parent compound remaining at 0.5 uM after 10 mins; type: ADME; details: read-out: Stability
[2] = Metabolic stability in mouse liver microsomes assessed as parent compound remaining at 0.5 uM after 10 mins; type: ADME; details: read-out: Stability
[3] = target: Beta-secretase 1 (Homo sapiens, UniProt P56817); test: Inhibition of BACE1 in human H4 cells expressing APP751 Swedish mutant assessed as inhibition of amyloid beta 40 or amyloid beta 42 production incubated for 19 hrs by microplate reader analysis; type: cell-based
[4] = Metabolic stability in rat liver microsomes assessed as parent compound remaining at 0.5 uM after 10 mins; type: ADME; details: read-out: Stability
[5] = system: Rattus norvegicus; test: Antialzheimer activity in rat assessed as reduction in amyloid beta level in brain at 30 mg/kg, po measured at 5 hrs post dose by ELISA; type: functional, organism-based
[6] = system: Plasma; test: Drug metabolism in mouse plasma assessed as (4S,6S)-4-(5-amino-2,3-difluorophenyl)-6-(3,5-dimethylisoxazol-4-yl)-4-methyl-5,6-dihydro-4H-1,3-thiazin-2-amine formation at 10 mg/kg, po after 3 hrs; type: ADME, organism-based; details: in vivo
[7] = target: T1, Cytochrome P450 1A2 (Homo sapiens, UniProt P05177); test: Inhibition of CYP1A2 (unknown origin) expressed in baculovirus infected insect cells using CEC as susbtrate incubated for 45 mins by plate reader analysis in presence of NADP+; type: ADME
T1 sequence (P05177 whole entry): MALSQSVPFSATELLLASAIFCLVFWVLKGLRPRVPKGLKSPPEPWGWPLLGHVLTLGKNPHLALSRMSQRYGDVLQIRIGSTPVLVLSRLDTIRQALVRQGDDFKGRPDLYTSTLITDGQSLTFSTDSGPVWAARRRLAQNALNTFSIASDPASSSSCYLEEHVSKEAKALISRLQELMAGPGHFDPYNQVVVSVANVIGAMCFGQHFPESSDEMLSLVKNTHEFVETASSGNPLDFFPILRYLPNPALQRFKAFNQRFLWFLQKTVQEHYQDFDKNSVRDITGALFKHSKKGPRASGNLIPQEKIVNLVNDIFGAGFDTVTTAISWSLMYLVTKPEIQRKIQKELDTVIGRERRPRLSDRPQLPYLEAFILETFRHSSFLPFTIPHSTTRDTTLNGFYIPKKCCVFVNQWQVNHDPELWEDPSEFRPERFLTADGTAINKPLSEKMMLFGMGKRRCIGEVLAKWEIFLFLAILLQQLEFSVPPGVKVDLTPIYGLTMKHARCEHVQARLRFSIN

[8] = Plasma concentration in rat at 10 mg/kg, po after 5 hrs; type: ADME, organism-based
Method in brief: (§1)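 Female rats given a single oral dose in PEG-400/EtOH/Tween 80 (84:15:1). Plasma and brain were collected 5 h postdose, 5 rats per dose, to measure drug exposure and brain Aβ levels. Values are means (n = 5) with SD.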

[9] = target: Cytochrome P450 2D6 (Homo sapiens, UniProt P10635); test: Inhibition of CYP2D6 (unknown origin) expressed in baculovirus infected insect cells using AMMC as susbtrate incubated for 45 mins by plate reader analysis in presence of NADP+; type: ADME
[10] = target: Cytochrome P450 2C19 (Homo sapiens, UniProt P33261); test: Inhibition of CYP2C19 (unknown origin) expressed in baculovirus infected insect cells using CEC as susbtrate incubated for 45 mins by plate reader analysis in presence of NADP+; type: ADME
[11] = target: T2, Cytochrome P450 3A4 (Homo sapiens, UniProt P08684); test: Inhibition of CYP3A4 (unknown origin) expressed in baculovirus infected insect cells using BFC as susbtrate incubated for 45 mins by plate reader analysis in presence of NADP+; type: ADME
[12] = Drug level in rat brain at 3 mg/kg, po after 5 hrs; type: ADME, organism-based; details: read-out: Drug uptake; method in brief: as §1
[13] = Drug level in rat brain at 10 mg/kg, po after 5 hrs; type: ADME, organism-based; details: read-out: Drug uptake; method in brief: as §1
[14] = target: T3, Cytochrome P450 2C8 (Homo sapiens, UniProt P10632); test: Inhibition of CYP2C8 (unknown origin); type: ADME
T3 sequence (P10632 whole entry): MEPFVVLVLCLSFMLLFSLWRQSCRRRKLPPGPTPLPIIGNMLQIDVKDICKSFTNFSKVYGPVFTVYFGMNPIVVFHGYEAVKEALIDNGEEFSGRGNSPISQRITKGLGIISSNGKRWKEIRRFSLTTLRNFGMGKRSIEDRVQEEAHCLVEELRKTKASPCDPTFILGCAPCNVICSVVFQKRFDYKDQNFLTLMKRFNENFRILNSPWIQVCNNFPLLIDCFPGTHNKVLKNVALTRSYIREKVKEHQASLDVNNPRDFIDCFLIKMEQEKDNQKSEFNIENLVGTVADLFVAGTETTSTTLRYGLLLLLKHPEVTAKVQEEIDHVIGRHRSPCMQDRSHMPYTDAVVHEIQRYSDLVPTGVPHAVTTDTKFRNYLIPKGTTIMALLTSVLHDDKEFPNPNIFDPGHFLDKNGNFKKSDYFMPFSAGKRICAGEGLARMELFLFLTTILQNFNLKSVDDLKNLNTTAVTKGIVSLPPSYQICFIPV

[15] = Ratio of drug level in rat brain to plasma at 10 mg/kg, po after 5 hrs; type: ADME, organism-based; details: read-out: BPR; method in brief: as §1
[16] = Plasma concentration in rat at 1 mg/kg, po after 5 hrs; type: ADME, organism-based; method in brief: as §1
[17] = Ratio of drug level in rat brain to plasma at 1 mg/kg, po after 5 hrs; type: ADME, organism-based; details: read-out: BPR; method in brief: as §1
[18] = Ratio of drug level in rat brain to plasma at 3 mg/kg, po after 5 hrs; type: ADME, organism-based; details: read-out: BPR; method in brief: as §1
[19] = target: Cytochrome P450 2C9 (Homo sapiens, UniProt P11712); test: Inhibition of CYP2C9 (unknown origin) expressed in baculovirus infected insect cells using MFC as susbtrate incubated for 45 mins by plate reader analysis in presence of NADP+; type: ADME
[20] = system: Mus musculus; test: Antialzheimer activity in mouse assessed as reduction in amyloid beta 42 level in brain at 10 mg/kg, po by ELISA relative to control; type: functional
[21] = system: Rattus norvegicus; test: Antialzheimer activity in po dosed rat assessed as reduction in amyloid beta (1 to 42) level in brain measured at 5 hrs post dose by ELISA; type: functional, organism-based; method in brief: as §1
[22] = system: Rattus norvegicus; test: Antialzheimer activity in rat assessed as free drug concentration in plasma required for reduction in amyloid beta (1 to 42) level in brain at 1 to 10 mg/kg, po measured at 5 hrs post dose; type: functional, organism-based
[23] = target: T2, Cytochrome P450 3A4; test: Inhibition of CYP3A4 (unknown origin) expressed in baculovirus infected insect cells using benzyloxyresorufin as susbtrate incubated for 45 mins by plate reader analysis in presence of NADP+; type: ADME
[24] = system: Rattus norvegicus; test: Antialzheimer activity in rat assessed as total plasma concentration required for reduction in amyloid beta (1 to 42) level in brain at 1 to 10 mg/kg, po measured at 5 hrs post dose; type: functional, organism-based
[25] = system: Plasma; test: Free plasma concentration in rat at 1 to 10 mg/kg, po measured at 5 hrs post dose; type: ADME, organism-based; details: in vivo
[26] = Plasma concentration in rat at 3 mg/kg, po after 5 hrs; type: ADME, organism-based; method in brief: as §1
[27] = system: Rattus norvegicus; test: Antialzheimer activity in po dosed rat assessed as reduction in amyloid beta (1 to 40) level in brain measured at 5 hrs post dose by ELISA; type: functional, organism-based; method in brief: as §1
[28] = Drug level in rat brain at 1 mg/kg, po after 5 hrs; type: ADME, organism-based; details: read-out: Drug uptake; method in brief: as §1
[29] = system: Rattus norvegicus; test: Antialzheimer activity in po dosed rat assessed as reduction in total amyloid beta level in brain measured at 5 hrs post dose by ELISA; type: functional, organism-based; method in brief: as §1
[30] = system: Salmonella typhimurium; test: Mutagenicity in Salmonella typhimurium by Ames test; type: toxicity, organism-based; details: salmonella enterica subsp. enterica serovar typhimurium
[31] = Plasma protein binding in rat at 1 to 10 mg/kg, po measured at 5 hrs post dose; type: ADME, organism-based; details: read-out: PPB (converted)

Chain of Beta-secretase 1 (P56817 whole entry): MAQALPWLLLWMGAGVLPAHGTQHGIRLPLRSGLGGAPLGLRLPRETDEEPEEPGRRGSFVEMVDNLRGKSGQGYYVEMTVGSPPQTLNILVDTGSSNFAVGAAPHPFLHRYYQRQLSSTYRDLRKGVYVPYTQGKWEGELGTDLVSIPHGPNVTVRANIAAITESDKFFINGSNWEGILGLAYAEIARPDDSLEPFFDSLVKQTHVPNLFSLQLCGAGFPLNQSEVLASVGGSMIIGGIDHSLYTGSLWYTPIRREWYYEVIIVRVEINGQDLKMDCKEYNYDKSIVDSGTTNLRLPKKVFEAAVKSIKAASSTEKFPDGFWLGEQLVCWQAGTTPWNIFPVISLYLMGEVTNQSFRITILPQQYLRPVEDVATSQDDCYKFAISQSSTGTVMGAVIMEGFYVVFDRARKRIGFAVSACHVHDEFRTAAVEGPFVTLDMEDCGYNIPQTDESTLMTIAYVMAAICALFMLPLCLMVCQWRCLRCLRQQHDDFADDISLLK
T2 sequence (P08684 whole entry): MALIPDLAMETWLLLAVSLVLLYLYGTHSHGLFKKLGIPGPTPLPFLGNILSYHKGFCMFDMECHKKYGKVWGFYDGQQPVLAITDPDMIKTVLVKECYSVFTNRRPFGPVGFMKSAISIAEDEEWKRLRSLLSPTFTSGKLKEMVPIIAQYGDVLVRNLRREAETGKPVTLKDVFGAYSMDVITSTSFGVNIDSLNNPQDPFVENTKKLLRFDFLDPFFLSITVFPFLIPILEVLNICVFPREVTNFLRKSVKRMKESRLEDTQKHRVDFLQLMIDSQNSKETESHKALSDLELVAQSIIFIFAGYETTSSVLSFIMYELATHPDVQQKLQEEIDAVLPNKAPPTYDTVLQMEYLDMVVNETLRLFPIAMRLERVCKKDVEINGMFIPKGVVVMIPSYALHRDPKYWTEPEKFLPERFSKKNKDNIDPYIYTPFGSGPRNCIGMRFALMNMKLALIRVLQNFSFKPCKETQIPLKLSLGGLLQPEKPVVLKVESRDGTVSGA
Chain of Cytochrome P450 2C19 (P33261 whole entry): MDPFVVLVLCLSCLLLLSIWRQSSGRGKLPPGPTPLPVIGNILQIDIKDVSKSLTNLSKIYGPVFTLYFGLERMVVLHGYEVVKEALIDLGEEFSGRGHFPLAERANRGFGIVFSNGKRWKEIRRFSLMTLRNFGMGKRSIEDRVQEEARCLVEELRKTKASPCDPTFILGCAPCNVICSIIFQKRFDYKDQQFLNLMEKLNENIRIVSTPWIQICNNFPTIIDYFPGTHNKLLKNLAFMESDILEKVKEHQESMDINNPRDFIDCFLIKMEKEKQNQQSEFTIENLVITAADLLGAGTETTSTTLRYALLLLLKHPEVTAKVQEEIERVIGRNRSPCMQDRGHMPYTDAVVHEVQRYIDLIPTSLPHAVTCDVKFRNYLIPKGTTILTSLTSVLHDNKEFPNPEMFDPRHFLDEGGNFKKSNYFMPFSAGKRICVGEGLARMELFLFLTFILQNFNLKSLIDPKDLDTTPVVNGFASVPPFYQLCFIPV
Chain of Cytochrome P450 2D6 (P10635 whole entry): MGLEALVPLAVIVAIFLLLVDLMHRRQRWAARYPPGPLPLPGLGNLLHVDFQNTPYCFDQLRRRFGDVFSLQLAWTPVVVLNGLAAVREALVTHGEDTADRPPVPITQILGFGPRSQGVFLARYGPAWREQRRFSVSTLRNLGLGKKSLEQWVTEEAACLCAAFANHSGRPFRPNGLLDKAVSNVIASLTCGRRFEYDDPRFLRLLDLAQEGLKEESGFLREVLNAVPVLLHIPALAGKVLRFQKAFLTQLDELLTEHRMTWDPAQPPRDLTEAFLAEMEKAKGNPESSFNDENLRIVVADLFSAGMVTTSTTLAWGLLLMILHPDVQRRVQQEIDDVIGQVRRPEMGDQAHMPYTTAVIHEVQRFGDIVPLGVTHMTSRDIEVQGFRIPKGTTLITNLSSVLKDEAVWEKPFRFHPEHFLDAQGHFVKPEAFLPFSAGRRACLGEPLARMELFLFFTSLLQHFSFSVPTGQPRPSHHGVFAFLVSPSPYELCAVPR
Chain of Cytochrome P450 2C9 (P11712 whole entry): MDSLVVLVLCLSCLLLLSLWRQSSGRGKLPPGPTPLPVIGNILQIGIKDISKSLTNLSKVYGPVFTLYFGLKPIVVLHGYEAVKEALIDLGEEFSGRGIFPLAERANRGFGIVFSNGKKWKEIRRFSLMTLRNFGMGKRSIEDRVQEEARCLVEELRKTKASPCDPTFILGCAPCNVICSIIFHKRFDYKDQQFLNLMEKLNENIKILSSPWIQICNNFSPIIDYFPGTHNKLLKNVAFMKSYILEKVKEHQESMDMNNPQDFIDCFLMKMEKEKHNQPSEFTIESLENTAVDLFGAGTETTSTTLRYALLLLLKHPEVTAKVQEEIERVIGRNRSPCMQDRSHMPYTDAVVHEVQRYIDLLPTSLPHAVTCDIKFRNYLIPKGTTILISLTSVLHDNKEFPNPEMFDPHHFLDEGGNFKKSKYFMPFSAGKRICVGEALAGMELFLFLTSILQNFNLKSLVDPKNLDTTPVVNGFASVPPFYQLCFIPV

Cc1noc(C)c1[C@@H]1C[C@@](C)(c2cc(F)cc(NC(=O)c3ccc(Cl)cn3)c2)N=C(N)S1
remaining at 10 min, 0.5 µM [1]: 39%
remaining at 10 min, 0.5 µM [2]: 13%
IC50 [3]: 0.0023 µM
remaining at 10 min, 0.5 µM [4]: 26%

Cc1oncc1[C@]1(C)C[C@@H](c2cc(-c3cncnc3)c(F)cc2F)N=C(N)S1 (racemic)
IC50 [3]: 0.18 µM

Cc1noc(C)c1[C@@H]1C[C@@](C)(c2cc(-c3cncnc3)c(F)cc2F)N=C(N)S1
remaining at 10 min, 0.5 µM [1]: 23%
remaining at 10 min, 0.5 µM [2]: 48%
remaining at 10 min, 0.5 µM [4]: 49%
inhibition [5]: Active

COc1ccc([C@@H]2C[C@@H](c3cccc(-c4cncnc4)c3)N=C(N)S2)cc1OC
IC50 [3]: 1.1 µM

Cc1noc(C)c1[C@@H]1C[C@@H](c2cc(NC(=O)c3ccc(Cl)cn3)ccc2F)N=C(N)S1
IC50 [3]: 0.005 µM

Cc1noc(C)c1[C@@H]1C[C@@](C)(c2cc(NC(=O)c3ccc(Cl)cn3)c(F)cc2F)N=C(N)S1
remaining at 10 min, 0.5 µM [1]: 78%
remaining at 10 min, 0.5 µM [2]: 75%
IC50 [3]: 0.031 µM
remaining at 10 min, 0.5 µM [4]: 76%

Cc1noc(C)c1[C@@H]1C[C@@H](c2cc(-c3cncnc3)c(F)cc2F)N=C(N)S1
IC50 [3]: 0.07 µM

COc1cnc(C(=O)Nc2cc(F)c(F)c([C@]3(C)C[C@@H](c4c(C)noc4C)SC(N)=N3)c2)cn1
Drug metabolism [6]: metabolite_detected
IC50 [7]: > 20 µM
concentration at 5 h [8]: 1500 nM
remaining at 10 min, 0.5 µM [1]: 81%
IC50 [9]: > 20 µM
IC50 [10]: > 20 µM
IC50 [11]: > 20 µM
concentration at 5 h [12]: 160 nM
concentration at 5 h [13]: 420 nM
remaining at 10 min, 0.5 µM [2]: 74%
IC50 [3]: 0.0009 µM
IC50 [14]: 5 µM
remaining at 10 min, 0.5 µM [4]: 69%
Kp at 5 h [15]: 0.3
concentration at 5 h [16]: 150 nM
Kp at 5 h [17]: 0.44
Kp at 5 h [18]: 0.46
IC50 [19]: > 20 µM
inhibition in vivo at 10 mg/kg [20]: 85%
inhibition [21]: Dose-dependent effect
EC50 [22]: 0.013 µM
IC50 [23]: > 20 µM
EC50 [24]: 0.26 µM
Cp(f) [25]: 13 nM
concentration at 5 h [26]: 360 nM
inhibition [27]: Dose-dependent effect
concentration at 5 h [28]: 67 nM
inhibition [29]: Dose-dependent effect

Cc1noc(C)c1[C@@H]1C[C@@](C)(c2cccc(NC(=O)c3ccc(Cl)cn3)c2F)N=C(N)S1
remaining at 10 min, 0.5 µM [1]: 38%
remaining at 10 min, 0.5 µM [2]: 38%
IC50 [3]: 0.16 µM
remaining at 10 min, 0.5 µM [4]: 43%

Cc1noc(C)c1[C@]1(C)C[C@@H](c2cc(-c3cncnc3)c(F)cc2F)N=C(N)S1 (relative stereo)
IC50 [3]: 3.7 µM

Cc1noc(C)c1[C@@H]1C[C@@](C)(c2cc(NC(=O)c3ccc(Cl)cn3)cc(F)c2F)N=C(N)S1
remaining at 10 min, 0.5 µM [1]: 87%
remaining at 10 min, 0.5 µM [2]: 58%
IC50 [3]: 0.0007 µM
remaining at 10 min, 0.5 µM [4]: 63%

COc1ccc([C@@H]2C[C@@H](c3cc(-c4cncnc4)c(F)cc3F)N=C(N)S2)cc1OC
IC50 [3]: 0.29 µM

Cc1noc(C)c1[C@@H]1C[C@@](C)(c2cc(N)cc(F)c2F)N=C(N)S1
Activity [30]: Non-toxic
fraction unbound at 5 h [31]: 0.05
